Reference: ChEMBL document CHEMBL4138242, “Synthesis and antibacterial evaluation of novel cationic chalcone derivatives possessing broad spectrum antibacterial activity” (Eur J Med Chem, 2018)
Calls of active or inactive are those of the source. The rule behind the calls is not given here.

The compounds below were run on Klebsiella pneumoniae (assay: Antibacterial activity against drug-resistant carbapenemase producing Klebsiella pneumoniae clinical isolate EC-13-23 after 16 to 20 hrs by broth microdilution method).
Assay type: functional
Method in brief: (§1)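 CLSI broth microdilution in Mueller-Hinton broth. A 4-6 h culture was diluted to about 10⁶ CFU/mL and mixed 1:1 with compound dilutions prepared at 256 to 0.5 µg/mL from aqueous stocks. Plates were incubated at 37 °C for 16-20 h and read visually for MIC. Each concentration was run in duplicate, and the experiment was repeated at least twice. Vancomycin and meropenem were comparators.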
CCCCCCCC[N+](C)(C)CC(=O)Nc1ccc(C(=O)/C=C/c2ccc(F)cc2F)cc1.[Cl-] was tested, and the MIC was 8 µg/mL.

What follows are compounds tested on Klebsiella pneumoniae (assay: Antibacterial activity against drug-resistant carbapenemase producing Klebsiella pneumoniae clinical isolate KP-14-5 after 16 to 20 hrs by broth microdilution method).
Assay type: functional
Method in brief: as §1
Compound CCCCCCCC[N+](C)(C)CC(=O)Nc1ccc(C(=O)/C=C/c2ccc(F)cc2F)cc1.[Cl-] has an MIC of 4 µg/mL.

These compounds were tested on Klebsiella pneumoniae (assay: Antibacterial activity against drug-resistant carbapenemase producing Klebsiella pneumoniae clinical isolate KP-13-55 after 16 to 20 hrs by broth microdilution method).
Assay type: functional
Method in brief: as §1
For CCCCCCCC[N+](C)(C)CC(=O)Nc1ccc(C(=O)/C=C/c2ccc(F)cc2F)cc1.[Cl-], the MIC was 8 µg/mL.

What follows are compounds tested on Klebsiella pneumoniae (assay: Antibacterial activity against drug-resistant carbapenemase producing Klebsiella pneumoniae clinical isolate KP-14-45 after 16 to 20 hrs by broth microdilution method).
Assay type: functional
Method in brief: as §1
CCCCCCCC[N+](C)(C)CC(=O)Nc1ccc(C(=O)/C=C/c2ccc(F)cc2F)cc1.[Cl-] gave an MIC of 8 µg/mL.

The compounds below were run on Klebsiella pneumoniae (assay: Antibacterial activity against drug-resistant carbapenemase producing Klebsiella pneumoniae clinical isolate KP-14-18 after 16 to 20 hrs by broth microdilution method).
Assay type: functional
Method in brief: as §1
Work on CCCCCCCC[N+](C)(C)CC(=O)Nc1ccc(C(=O)/C=C/c2ccc(F)cc2F)cc1.[Cl-] yielded an MIC of 8 µg/mL.

Each compound was assayed on Escherichia coli (assay: Antibacterial activity against drug-resistant NDM1 producing Escherichia coli clinical isolate EC-13-49 after 16 to 20 hrs by broth microdilution method).
Assay type: functional
Method in brief: as §1
CCCCCCCC[N+](C)(C)CC(=O)Nc1ccc(C(=O)/C=C/c2ccc(F)cc2F)cc1.[Cl-] gave an MIC of 4 µg/mL.

These compounds were tested on Escherichia coli (assay: Antibacterial activity against drug-resistant NDM1 producing Escherichia coli clinical isolate Ecl-14-58 after 16 to 20 hrs by broth microdilution method).
Assay type: functional
Method in brief: as §1
Work on CCCCCCCC[N+](C)(C)CC(=O)Nc1ccc(C(=O)/C=C/c2ccc(F)cc2F)cc1.[Cl-] yielded an MIC of 4 µg/mL.

What follows are compounds tested on Escherichia coli (assay: Antibacterial activity against drug-resistant NDM1 producing Escherichia coli clinical isolate KP-13-58 after 16 to 20 hrs by broth microdilution method).
Assay type: functional
Method in brief: as §1
CCCCCCCC[N+](C)(C)CC(=O)Nc1ccc(C(=O)/C=C/c2ccc(F)cc2F)cc1.[Cl-] showed an MIC of 2 µg/mL.

These compounds were tested on Escherichia coli (assay: Antibacterial activity against drug-resistant NDM1 producing Escherichia coli clinical isolate Ecl-13-62 after 16 to 20 hrs by broth microdilution method).
Assay type: functional
Method in brief: as §1
Compound CCCCCCCC[N+](C)(C)CC(=O)Nc1ccc(C(=O)/C=C/c2ccc(F)cc2F)cc1.[Cl-] has an MIC of 4 µg/mL.

Each compound was assayed on Escherichia coli (assay: Antibacterial activity against drug-resistant NDM1 producing Escherichia coli clinical isolate EC-14-54 after 16 to 20 hrs by broth microdilution method).
Assay type: functional
Method in brief: as §1
Compound CCCCCCCC[N+](C)(C)CC(=O)Nc1ccc(C(=O)/C=C/c2ccc(F)cc2F)cc1.[Cl-] has an MIC of 8 µg/mL.

These compounds were tested on Escherichia coli (assay: Antibacterial activity against drug-resistant NDM1 producing Escherichia coli clinical isolate Ecl-14-59 after 16 to 20 hrs by broth microdilution method).
Assay type: functional
Method in brief: as §1
In the case of CCCCCCCC[N+](C)(C)CC(=O)Nc1ccc(C(=O)/C=C/c2ccc(F)cc2F)cc1.[Cl-], the MIC is reported as 4 µg/mL.

Each compound was assayed on Escherichia coli (assay: Antibacterial activity against drug-resistant NDM1 producing Escherichia coli clinical isolate EA-14-61 after 16 to 20 hrs by broth microdilution method).
Assay type: functional
Method in brief: as §1
Work on CCCCCCCC[N+](C)(C)CC(=O)Nc1ccc(C(=O)/C=C/c2ccc(F)cc2F)cc1.[Cl-] yielded an MIC of 4 µg/mL.

These compounds were tested on Escherichia coli (assay: Antibacterial activity against drug-resistant NDM1 producing Escherichia coli clinical isolate Ecl-14-56 after 16 to 20 hrs by broth microdilution method).
Assay type: functional
Method in brief: as §1
Work on CCCCCCCC[N+](C)(C)CC(=O)Nc1ccc(C(=O)/C=C/c2ccc(F)cc2F)cc1.[Cl-] yielded an MIC of 4 µg/mL.

What follows are compounds tested on Escherichia coli (assay: Antibacterial activity against drug-resistant NDM1 producing Escherichia coli clinical isolate 1460 after 16 to 20 hrs by broth microdilution method).
Assay type: functional
Method in brief: as §1
CCCCCCCC[N+](C)(C)CC(=O)Nc1ccc(C(=O)/C=C/c2ccc(F)cc2F)cc1.[Cl-] was tested, and the MIC was 4 µg/mL.

These compounds were tested on Escherichia coli (assay: Antibacterial activity against drug-resistant NDM1 producing Escherichia coli clinical isolate SM-15-84 after 16 to 20 hrs by broth microdilution method).
Assay type: functional
Method in brief: as §1
Work on CCCCCCCC[N+](C)(C)CC(=O)Nc1ccc(C(=O)/C=C/c2ccc(F)cc2F)cc1.[Cl-] yielded an MIC of 16 µg/mL.

Each compound was assayed on Escherichia coli (assay: Antibacterial activity against drug-resistant NDM1 producing Escherichia coli clinical isolate CF-15-61 after 16 to 20 hrs by broth microdilution method).
Assay type: functional
Method in brief: as §1
Compound CCCCCCCC[N+](C)(C)CC(=O)Nc1ccc(C(=O)/C=C/c2ccc(F)cc2F)cc1.[Cl-] has an MIC of 4 µg/mL.

These compounds were tested on Escherichia coli (assay: Antibacterial activity against drug-resistant NDM1 producing Escherichia coli clinical isolate CF-13-61 after 16 to 20 hrs by broth microdilution method).
Assay type: functional
Method in brief: as §1
For CCCCCCCC[N+](C)(C)CC(=O)Nc1ccc(C(=O)/C=C/c2ccc(F)cc2F)cc1.[Cl-], the MIC was 2 µg/mL.

The compounds below were run on Staphylococcus aureus (assay: Induction of cytoplasmic membrane depolarization in Staphylococcus aureus ATCC 29213 at 10 to 20 ug/ml measured every 2 mins for 12 mins by DiSC35 dye-based fluorescence assay).
Assay type: functional, organism-based
Method in brief: (§2)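 Mid-log cells (~10⁸ CFU/mL) were suspended in PBS (S. aureus) or HEPES/glucose/KCl with EDTA (E. coli). They were preloaded with DiSC3(5) for 30 min (S. aureus) or 40 min (E. coli), and baseline fluorescence was read for 8 min. Compound was added to 20 µg/mL final, and fluorescence (ex 622/em 670 nm) was read every 2 min for 12 min. Water served as control.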
For CCCCCCCC[N+](C)(C)CC(=O)Nc1ccc(C(=O)/C=C/c2ccc(F)cc2F)cc1.[Cl-], the Activity was “Active”.

These compounds were tested on Escherichia coli (assay: Induction of cytoplasmic membrane depolarization in Escherichia coli ATCC 25922 at 10 to 20 ug/ml measured every 2 mins for 12 mins by DiSC35 dye-based fluorescence assay).
Assay type: functional, organism-based
Method in brief: as §2
CCCCCCCC[N+](C)(C)CC(=O)Nc1ccc(C(=O)/C=C/c2ccc(F)cc2F)cc1.[Cl-] was tested, and the Activity was “Active”.

What follows are compounds tested on Staphylococcus aureus (assay: Induction of inner membrane permeabilization in Staphylococcus aureus ATCC 29213 at 10 to 20 ug/ml measured every 2 mins for 12 mins by propidium iodide staining-based fluorescence assay).
Assay type: functional, organism-based
Method in brief: (§3)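 Mid-log cells (~10⁸ CFU/mL) were suspended in PBS (S. aureus) or HEPES/glucose/KCl (E. coli). They were preincubated with propidium iodide for 30 min (S. aureus) or 40 min (E. coli), and baseline fluorescence was read for 8 min. Compound was added to 20 µg/mL final, and fluorescence (ex 535/em 617 nm) was read every 2 min for 12 min.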
For CCCCCCCC[N+](C)(C)CC(=O)Nc1ccc(C(=O)/C=C/c2ccc(F)cc2F)cc1.[Cl-], the Activity was “Active”.

The compounds below were run on Escherichia coli (assay: Induction of inner membrane permeabilization in Escherichia coli ATCC 25922 at 10 to 20 ug/ml measured every 2 mins for 12 mins by propidium iodide staining-based fluorescence assay).
Assay type: functional, organism-based
Method in brief: as §3
With CCCCCCCC[N+](C)(C)CC(=O)Nc1ccc(C(=O)/C=C/c2ccc(F)cc2F)cc1.[Cl-] the Activity was “Active”.
